# The source made the active and inactive calls. The rule behind the calls is not given here.
# Legend:
# [1] = tested on: HEK293; assay: Effect on Wnt/[…] reporter pathway in HEK293 cells expressing super(8X)TOPFlash reporter assessed as luciferase activity in presence of Wnt-3a; format: functional, cell-based; conditions: Homo sapiens
# Outline: (§1)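 HEK293 cells transfected with Super(8X)TOPFlash reporter plus renilla control; 24 h post-transfection, compound added over a dose range with or without Wnt-3a conditioned medium (1:1 vol/vol to growth medium); firefly luciferase read 36 h later, normalized to renilla; error bars SD.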
# [2] = Activation of Wnt/[…] pathway in Xenopus embryos assessed as partial double axis formation at 10 uM in presence of XWnt-8 RNA after 24 hrs; format: functional
# Outline: (§2)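 XWnt-8 RNA (0.5 pg) co-injected with 10 nL of 10 μM compound (or 10 nL water) into one ventral blastomere at 16- to 32-cell stage; embryos kept 24 h, then scored for partial versus full double axis formation.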
# [3] = biological target: ADP-ribosylation factor 6 (Mus musculus) (UniProt P62331); assay: Inhibition of ADP-ribosylation factor 6 activity in mouse NIH3T3 cells assessed as increase in endogenous ARF6-GTP level at 2.5 uM relative to control; format: cell-based
# [4] = tested on: HEK293; assay: Effect on Wnt/[…] reporter pathway in HEK293 cells expressing super(8X)TOPFlash reporter plasmid assessed as luciferase activity; format: functional, Homo sapiens; outline: as §1
# [5] = tested on: HEK293; assay: Effect on Wnt/[…] reporter pathway in HEK293 cells expressing super(8X)TOPFlash reporter plasmid assessed as luciferase activity in presence of recombinant Wnt-3a; format: functional, cell-based; conditions: Homo sapiens
# [6] = tested on: HEK293; assay: Induction of Wnt-3a-induced DKK1 gene expression in HEK293 cells in presence of Wnt-3a; format: functional, cell-based; conditions: Homo sapiens
# [7] = tested on: MDA-MB-231; assay: Inhibition of migration of AMAP1 expressing human MDA-MB-231 cells at 2.5 uM relative to control; format: functional; design: scale not given: the % may be the effect or the level left
# Outline: (§3)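 Modified Boyden chambers, filter underside coated with 5 μg/cm² Matrigel; MDA-MB-231 cells (5,000/well) seeded upper chamber in RPMI1640 with 0.5% BSA plus compound, lower chamber DMEM with 10% FBS; after 12 h, cells on lower side counted by microscopy versus DMSO.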
# [8] = biological target: ADP-ribosylation factor 6 (Mus musculus) (UniProt P62331); assay: Inhibition of ADP-ribosylation factor 6 activity in mouse NIH3T3 cells assessed as increase in endogenous ARF6-GTP level at 1 uM relative to control; format: cell-based
# [9] = tested on: HEK293; assay: Induction of Wnt-3a-induced Axin2 gene expression in HEK293 cells in presence of Wnt-3a; format: functional, cell-based; conditions: Homo sapiens
# [10] = tested on: HEK293; assay: Effect on Wnt/[…] reporter pathway in HEK293 cells expressing super(8X)TOPFlash reporter assessed as luciferase activity at 2.5 uM in presence of Wnt-3a; format: functional, Homo sapiens
# Outline: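 HEK293 cells (20,000/well) reverse-transfected with Super(8X)TOPFlash and pTK-RL (Fugene6), 24 h at 37°C; compound 2.5 μM plus Wnt-3a conditioned medium (1:1 vol/vol) added; Dual-Glo luciferase read 36 h later, fold activation normalized to renilla; mean of three independent data points.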
# [11] = tested on: HEK293; assay: Effect on Wnt/[…] reporter pathway in HEK293 cells expressing superFOPFlash reporter plasmid assessed as luciferase activity at 0.11 to 25 uM in presence of Wnt-3a; format: functional, cell-based; conditions: Homo sapiens, 0.011 to 25 uM, in the assay text read “0.011 to 25 uM” for “0.11 to 25 uM”
# Outline: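 SuperFOPFlash reporter (mutated β-catenin/TCF sites) transfected into HEK293 cells; compound 0.011–25 μM given with Wnt-3a conditioned medium 24 h after transfection; luciferase read after 36 h, normalized to renilla.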
# [12] = Activation of Wnt/[…] pathway in Xenopus embryos assessed as full axis formation at 10 uM in presence of XWnt-8 RNA after 24 hrs; format: functional; outline: as §2
# [13] = tested on: MDA-MB-231; assay: Inhibition of migration of AMAP1 expressing human MDA-MB-231 cells; format: functional, cell-based; outline: as §3
# [14] = biological target: ADP-ribosylation factor GTPase-activating protein 1, ARFGAP1 (Homo sapiens) (UniProt Q8N6T3); assay: Binding affinity to purified ARFGAP1 by surface plasmon resonance analysis
# [15] = tested on: HEK293; assay: Reduction of super(8X)TOPFlash reporter activity in HEK293 cells at 0.25 uM in presence of Wnt-3a conditional medium relative to control; format: functional, Homo sapiens; design: scale not given: the % may be the effect or the level left
# Outline: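 HEK293 cells carrying the Super(8X)TOPFlash luciferase reporter, treated at 0.25 μM in Wnt-3a conditioned medium; reporter luciferase activity compared with DMSO-treated control cells under the same Wnt-3a stimulation.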
# ADP-ribosylation factor 6 (Mus musculus), sequence (P62331 whole entry): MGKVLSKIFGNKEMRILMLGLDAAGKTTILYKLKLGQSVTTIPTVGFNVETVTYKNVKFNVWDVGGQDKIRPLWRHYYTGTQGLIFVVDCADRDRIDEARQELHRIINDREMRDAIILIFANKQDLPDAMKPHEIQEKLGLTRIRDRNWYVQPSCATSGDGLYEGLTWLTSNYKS
# ADP-ribosylation factor GTPase-activating protein 1, ARFGAP1 (Homo sapiens), sequence (Q8N6T3 whole entry, looked up): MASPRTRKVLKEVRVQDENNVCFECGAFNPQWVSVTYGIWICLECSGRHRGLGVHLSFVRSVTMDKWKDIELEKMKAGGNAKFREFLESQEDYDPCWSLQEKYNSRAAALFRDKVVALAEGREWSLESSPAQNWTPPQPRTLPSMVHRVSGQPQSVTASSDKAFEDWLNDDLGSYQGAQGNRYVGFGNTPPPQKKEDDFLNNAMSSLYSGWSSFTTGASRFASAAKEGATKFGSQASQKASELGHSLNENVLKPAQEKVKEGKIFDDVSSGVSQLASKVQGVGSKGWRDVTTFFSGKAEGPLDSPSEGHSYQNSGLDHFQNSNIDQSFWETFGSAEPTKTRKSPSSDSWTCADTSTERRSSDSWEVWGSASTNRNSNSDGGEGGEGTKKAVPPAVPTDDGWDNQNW
structure (smiles),measurement,setting,value
O=[N+]([O-])c1ccc(-c2ccc(Cn3cnc4c(N[C@H](CO)Cc5ccccc5)nc(Oc5ccc6c(c5)CCC6)nc43)cc2)cc1,EC50,[1],1500 nM
OC[C@H](Cc1ccccc1)Nc1nc(Oc2ccc3c(c2)CCC3)nc2c1ncn2Cc1ccccc1,EC50,[1],> 7100 nM
OC[C@H](Cc1ccccc1)Nc1nc(Oc2cccc(-c3ccccc3)c2)nc2c1ncn2Cc1ccc(-c2ccccc2)cc1,EC50,[1],3100 nM
OC[C@H](Cc1ccccc1)Nc1nc(Oc2ccc3c(c2)CCC3)nc2c1ncn2Cc1ccc(-c2ccccc2)cc1,Activity,[2],30.2%
same,Activity,[3],Active
same,Activity,[4],2
same,Activity,[5],Active
same,Activity,[6],Active
same,Activity,[7],80%
same,Activity,[8],Active
same,Activity,[9],Active
same,Activity,[10],200
same,EC50,[1],500 nM
same,Activity,[11],inactive
same,Activity,[12],20.9%
same,Activity,[13],Dose-dependent effect
same,Kd,[14],620 nM
OC[C@@H](Cc1ccccc1)Nc1nc(Oc2ccc3c(c2)CCC3)nc2c1ncn2Cc1ccc(-c2ccccc2)cc1,EC50,[1],> 7100 nM
OC[C@H](Cc1ccccc1)Nc1nc(Oc2cccc3ccccc23)nc2c1ncn2Cc1ccc(-c2ccccc2)cc1,EC50,[1],4600 nM
C[C@H]1CCC/C=C/[C@@H]2C[C@H](O)C[C@H]2[C@H](O)/C=C/C(=O)O1 [BREFELDIN A],Activity,[15],50%
[N-]=[N+]=Nc1ccc(C[C@@H](CO)Nc2nc(Oc3ccc4c(c3)CCC4)nc3c2ncn3Cc2ccc(-c3ccccc3)cc2)cc1,EC50,[1],600 nM
O=[N+]([O-])c1ccc(C[C@@H](CO)Nc2nc(Oc3ccc4c(c3)CCC4)nc3c2ncn3Cc2ccc(-c3ccccc3)cc2)cc1,EC50,[1],400 nM
OC[C@H](Cc1ccccc1)Nc1nc(NCc2ccc3c(c2)OCO3)nc2c1ncn2Cc1ccc(-c2ccccc2)cc1,EC50,[1],> 7100 nM
FC(F)(F)c1ccc(Cn2cnc3c(NCCc4ccccc4)nc(Oc4ccc5c(c4)CCC5)nc32)cc1,EC50,[1],> 7100 nM
CC1(C)Cc2cc(Oc3nc(NCc4ccccc4)c4ncn(Cc5ccc(-c6ccccc6)cc5)c4n3)ccc2O1,EC50,[1],1700 nM
OC[C@H](Cc1ccccc1)Nc1nc(Nc2cccc3ccccc23)nc2c1ncn2Cc1ccc(-c2ccccc2)cc1,EC50,[1],> 7100 nM

# Reference: ChEMBL document CHEMBL1142220, “Small-molecule synergist of the Wnt/beta-catenin signaling pathway” (Proc Natl Acad Sci U S A, 2007)
